# Measured values published in ChEMBL document CHEMBL1275524, “Activities of antifungal agents against yeasts and filamentous fungi: assessment according to the methodology of the European Committee on Antimicrobial Susceptibility Testing” (2008).
# How the values were obtained:
# [1] = test system: Talaromyces marneffei; experiment: Antifungal activity against Penicillium marneffei by EUCAST method; format: functional; settings: read-out: MEC
# [2] = test system: Candida albicans; experiment: Antifungal activity against Candida albicans by EUCAST method; format: functional
# In short: (§1)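 Broth microdilution in flat-bottom plates in RPMI 1640 with 2% glucose; inoculum 0.5 × 105 to 2.5 × 10^5 CFU/ml. MICs were read spectrophotometrically at 24 h. AMB endpoint: ≥90% growth reduction vs drug-free control well. Azole and CPF endpoint: 50% reduction in optical density. MFC was taken as the lowest concentration giving 99% killing.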
# [3] = test system: Trichosporon inkin; experiment: Antifungal activity against Trichosporon inkin; format: functional
# In short: (§2)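 Nonfermentative yeasts were tested by the EUCAST microdilution recommendations with one change: plates were sealed and agitated at 350 rpm and 30°C for 48 h.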
# [4] = test system: Aspergillus terreus; experiment: Antifungal activity against Aspergillus terreus by EUCAST method; format: functional
# [5] = test system: Saccharomyces cerevisiae; experiment: Antifungal activity against Saccharomyces cerevisiae by EUCAST method; format: functional
# In short: (§3)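 EUCAST broth microdilution for yeasts in flat-bottom plates, RPMI 1640 with 2% glucose, inoculum 0.5 × 105 to 2.5 × 10^5 CFU/ml. […] MFC is the lowest concentration giving 99% killing.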
# [6] = test system: Lichtheimia corymbifera; experiment: Antifungal activity against Absidia corymbifera; format: functional
# [7] = test system: Nakaseomyces glabratus; experiment: Antifungal activity against Candida glabrata by EUCAST method; format: functional; in short: as §1
# [8] = test system: Lomentospora prolificans; experiment: Antifungal activity against Scedosporium prolificans by EUCAST method; format: functional; settings: read-out: MEC
# In short: (§4)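 Broth microdilution following the EUCAST reference procedure for spore-forming moulds, in flat-bottom plates with RPMI 1640 plus 2% glucose. Inoculum was 2 × 10^5 to 5 × 10^5 CFU/ml. MICs were read visually at 24 and 48 h as 100% growth reduction versus a drug-free control for polyenes and azoles. MEC was used for caspofungin. Tests were run in duplicate and repeated twice.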
# [9] = test system: Mucor hiemalis; experiment: Antifungal activity against Mucor hiemalis; format: functional
# [10] = test system: Rhizopus; experiment: Antifungal activity against Rhizopus species; format: functional; in short: as §4
# [11] = Antifungal activity against Rhizopus microsporus var. oligosporus; format: functional; in short: as §4
# [12] = test system: Fusarium oxysporum; experiment: Antifungal activity against Fusarium oxysporum; format: functional
# [13] = Antifungal activity against Rhinocladiella aquaspersa by EUCAST method; format: functional
# In short: (§5)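 Dematiaceous fungi were tested by the EUCAST spore-forming mold reference procedure: flat-bottom microdilution plates, RPMI 1640 plus 2% glucose, inoculum 2 × 105 to 5 × 10^5 CFU/ml. Endpoints were read visually at 24 and 48 h. Polyenes and azoles: 100% growth reduction vs drug-free control. CPF: minimum effective concentration. Run in duplicate and repeated twice.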
# [14] = test system: Trichosporon inkin; experiment: Antifungal activity against Trichosporon inkin by EUCAST method; format: functional; in short: as §2
# [15] = test system: Penicillium sp.; experiment: Antifungal activity against Penicillium species by EUCAST method; format: functional; settings: read-out: MEC
# [16] = test system: Rhizomucor; experiment: Antifungal activity against Rhizomucor species; format: functional
# [17] = test system: Trichosporon asahii; experiment: Antifungal activity against Trichosporon asahii by EUCAST method; format: functional; in short: as §2
# [18] = test system: Clavispora lusitaniae; experiment: Antifungal activity against Candida lusitaniae; format: functional; in short: as §1
# [19] = test system: Sporothrix schenckii; experiment: Antifungal activity against Sporothrix schenckii; format: functional; in short: as §4
# [20] = test system: Rhizopus arrhizus; experiment: Antifungal activity against Rhizopus oryzae by EUCAST method; format: functional; settings: read-out: MEC; in short: as §4
# [21] = test system: Talaromyces marneffei; experiment: Antifungal activity against Penicillium marneffei; format: functional
# [22] = test system: Trichosporon asahii; experiment: Antifungal activity against Trichosporon asahii; format: functional; in short: as §2
# [23] = test system: Fusarium solani; experiment: Antifungal activity against Fusarium solani by EUCAST method; format: functional; settings: read-out: MEC
# [24] = test system: Saccharomyces cerevisiae; experiment: Antifungal activity against Saccharomyces cerevisiae; format: functional
# In short: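 Broth microdilution following EUCAST for fermentative yeasts, in flat-bottom plates with RPMI 1640 plus 2% glucose. Inoculum was 0.5 × 10^5 to 2.5 × 10^5 CFU/ml. End points were read spectrophotometrically at 24 h: ≥90% growth reduction versus a drug-free control for amphotericin B, and 50% OD reduction for azoles and caspofungin. MFC was the lowest concentration giving 99% killing.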
# [25] = test system: Lichtheimia corymbifera; experiment: Antifungal activity against Absidia corymbifera by EUCAST method; format: functional; settings: read-out: MEC
# [26] = test system: Aspergillus niger; experiment: Antifungal activity against Aspergillus niger; format: functional
# [27] = test system: Aspergillus niger; experiment: Antifungal activity against Aspergillus niger by EUCAST method; format: functional
# [28] = test system: Pichia kudriavzevii; experiment: Antifungal activity against Candida krusei; format: functional; in short: as §3
# [29] = test system: Rhizopus arrhizus; experiment: Antifungal activity against Rhizopus oryzae; format: functional; in short: as §4
# [30] = test system: Curvularia australiensis; experiment: Antifungal activity against Bipolaris australiensis; format: functional; in short: as §5
# [31] = test system: Cryptococcus gattii; experiment: Antifungal activity against Cryptococcus neoformans var. gattii; format: functional, Cryptococcus bacillisporus
# In short: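 EUCAST yeast microdilution, modified for nonfermentative yeasts: plates were sealed and agitated at 350 rpm and 30°C for 48 h.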
# [32] = test system: Candida tropicalis; experiment: Antifungal activity against Candida tropicalis; format: functional; in short: as §1
# [33] = test system: Candida parapsilosis; experiment: Antifungal activity against Candida parapsilosis; format: functional; settings: Lodderomyces parapsilosis; in short: as §1
# [34] = test system: Sporothrix schenckii; experiment: Antifungal activity against Sporothrix schenckii by EUCAST method; format: functional; settings: read-out: MEC; in short: as §4
# [35] = test system: Candida parapsilosis; experiment: Antifungal activity against Candida parapsilosis by EUCAST method; format: functional; settings: Lodderomyces parapsilosis; in short: as §1
# [36] = test system: Clavispora lusitaniae; experiment: Antifungal activity against Candida lusitaniae by EUCAST method; format: functional; in short: as §1
compound,measurement,setting,value
CC[C@H](C)C[C@H](C)CCCCCCCCC(=O)N[C@H]1C[C@@H](O)[C@@H](NCCN)NC(=O)[C@@H]2[C@@H](O)CCN2C(=O)[C@H]([C@H](O)CCN)NC(=O)[C@H]([C@H](O)[C@@H](O)c2ccc(O)cc2)NC(=O)[C@@H]2C[C@@H](O)CN2C(=O)[C@H]([C@@H](C)O)NC1=O [CASPOFUNGIN],minimal effective concentration,[1],> 8 µg/mL
same,MIC,[2],0.14 µg/mL
same,MFC,[3],> 8 µg/mL
same,MIC,[4],0.19 µg/mL
same,minimal effective concentration,[4]; read-out: MEC,0.125 µg/mL
same,MIC,[5],1.3 µg/mL
same,MFC,[6],> 8 µg/mL
same,MIC,[7],0.32 µg/mL
same,minimal effective concentration,[8],> 8 µg/mL
same,MFC,[9],> 8 µg/mL
same,MFC,[10],> 8 µg/mL
same,MFC,[11],> 8 µg/mL
same,MFC,[12],> 8 µg/mL
same,MEC,[13],> 8 µg/mL
same,MIC,[14],5.33 µg/mL
same,minimal effective concentration,[15],> 8 µg/mL
same,MFC,[16],> 8 µg/mL
same,MIC,[17],4 µg/mL
same,MFC,[18],4 µg/mL
same,MFC,[19],> 8 µg/mL
same,minimal effective concentration,[20],> 8 µg/mL
same,MFC,[21],> 8 µg/mL
same,MFC,[22],> 8 µg/mL
same,minimal effective concentration,[23],> 8 µg/mL
same,MFC,[24],4 µg/mL
same,minimal effective concentration,[25],> 8 µg/mL
same,MFC,[26],> 8 µg/mL
same,MIC,[27],0.36 µg/mL
same,minimal effective concentration,[27]; read-out: MEC,0.25 µg/mL
same,MFC,[28],2 µg/mL
same,MFC,[29],> 8 µg/mL
same,MFC,[30],> 8 µg/mL
same,MFC,[31],> 8 µg/mL
same,MFC,[32],0.5 µg/mL
same,MFC,[33],0.25 µg/mL
same,minimal effective concentration,[34],> 8 µg/mL
same,MIC,[35],0.82 µg/mL
same,MIC,[36],0.32 µg/mL
